Results from ChEMBL document CHEMBL1146019, “Structure-based design of novel HIV-1 protease inhibitors to combat drug resistance” (J Med Chem, 2006).
pIC50, pKi: −log10 of the molar value.

Legend:
[1] = tested on: Human immunodeficiency virus 1; assay: Antiviral activity against multi drug-resistant HIV1 ES variant in human PHA-PBMC cells; format: functional, organism-based; details: Human immunodeficiency virus 1, PBMC
How it was run: (§1)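 PHA-activated peripheral blood mononuclear cells (1 × 10⁶/mL) infected with 50 TCID₅₀ of each isolate and cultured with or without drug in 10-fold serial dilutions. On day 7, p24 Gag protein in the supernatant was measured by automated chemiluminescent enzyme immunoassay. IC₅₀ was the concentration suppressing p24 production by 50% relative to drug-free control cultures. Assays were run in triplicate.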

[2] = tested on: Human immunodeficiency virus 1; assay: Antiviral activity against multi drug-resistant HIV1 ET variant in human PHA-PBMC cells; format: functional, organism-based; details: Human immunodeficiency virus 1, PBMC; how it was run: as §1
[3] = tested on: Human immunodeficiency virus 1; assay: Antiviral activity against multi drug-resistant HIV1 EV variant in human PHA-PBMC cells; format: functional, organism-based; details: Human immunodeficiency virus 1, PBMC; how it was run: as §1
[4] = tested on: Human immunodeficiency virus 1; assay: Antiviral activity against multi drug-resistant HIV1 K variant in human PHA-PBMC cells; format: functional, organism-based; details: Human immunodeficiency virus 1, PBMC; how it was run: as §1
[5] = tested on: Human immunodeficiency virus 1; assay: Antiviral activity against multi drug-resistant HIV1 TM variant in human PHA-PBMC cells; format: functional, organism-based; details: Human immunodeficiency virus 1, PBMC; how it was run: as §1
[6] = tested on: Human immunodeficiency virus 1; assay: Antiviral activity against multi drug-resistant HIV1 B variant in human PHA-PBMC cells; format: functional, organism-based; details: Human immunodeficiency virus 1, PBMC; how it was run: as §1
[7] = tested on: Human immunodeficiency virus 2; assay: Antiviral activity against HIV2 EHO isolate in human MT2 cells; format: functional, organism-based; details: Human immunodeficiency virus 2, MT2
How it was run: (§2)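 MT-2 cells (2 × 10⁴/mL) were infected with 100 TCID₅₀ of virus and incubated with various drug concentrations at 37 °C for 7 days. MTT was then added for 2 h at 37 °C, formazan was dissolved in acidified 2-propanol with 4% Triton X-100, and optical density was read. Assays were run in duplicate or triplicate.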

[8] = tested on: Human immunodeficiency virus 1; assay: Antiviral activity against HIV1 LAI isolate in human MT2 cells; format: functional, organism-based; details: Human immunodeficiency virus 1, MT2; how it was run: as §2
[9] = tested on: Human immunodeficiency virus 1; assay: Antiviral activity against multi drug-resistant HIV1 G variant in human PHA-PBMC cells; format: functional, organism-based; details: Human immunodeficiency virus 1, PBMC; how it was run: as §1
[10] = tested on: Human immunodeficiency virus 1; assay: Antiviral activity against HIV1 BA-L isolate in human PHA-PBMC cells; format: functional, organism-based; details: Human immunodeficiency virus 1, PBMC
How it was run: as §1, with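 “PBMC” for “peripheral blood mononuclear cells”, “were exposed to” for “infected with”, “7, supernatant” for “7,”, “Gag” for “Gag protein in the supernatant”, “by” for “by automated”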

[11] = tested on: Human immunodeficiency virus 1; assay: Antiviral activity against multi drug-resistant HIV1 C variant in human PHA-PBMC cells; format: functional, organism-based; details: Human immunodeficiency virus 1, PBMC; how it was run: as §1
[12] = tested on: Human immunodeficiency virus 1; assay: Antiviral activity against HIV1 LAI isolate in human PHA-PBMC cells; format: functional, organism-based; details: Human immunodeficiency virus 1, PBMC
How it was run: as §1, with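 “PBMC” for “peripheral blood mononuclear cells”, “were exposed to” for “infected with”, “7, supernatant” for “7,”, “Gag” for “Gag protein in the supernatant”, “by” for “by automated”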

[13] = target: Human immunodeficiency virus type 1 protease (Human immunodeficiency virus 1, UniProt Q72874); assay: Inhibition of HIV1 protease
[14] = tested on: MT2; assay: Cytotoxicity against human MT2 cells; format: functional
[15] = tested on: PBMC; assay: Cytotoxicity against human PHA-PBMC cells; format: functional

CC(C)CN(C[C@@H](O)[C@H](Cc1ccccc1)NC(=O)O[C@H]1CCOC1)S(=O)(=O)c1ccc(N)cc1
pIC50 [1]: < 6.00
pIC50 [2]: 7.64
pIC50 [3]: < 6.00
pIC50 [4]: 7.17
pIC50 [5]: 6.66
pIC50 [6]: 6.54
pIC50 [7]: 6.36
pIC50 [8]: 7.62
pIC50 [9]: 6.51
pIC50 [10]: 7.54
pIC50 [11]: 6.52
pIC50 [12]: 7.47

CC(C)CN(CC(O)C(Cc1ccccc1)NC(=O)O[C@H]1C[C@H]2CCC[C@H]2C1)S(=O)(=O)c1ccc(CO)cc1 (some centres not stated)
pKi [13]: 8.28
pIC50 [8]: < 6.00

CC(C)CN(C[C@@H](O)[C@H](Cc1ccccc1)NC(=O)O[C@H]1CO[C@H]2OCC[C@H]21)S(=O)(=O)c1ccc(N)cc1
pIC50 [4]: 8.52
pIC50 [5]: 8.46
pIC50 [6]: 7.99
pIC50 [9]: 8.43
pIC50 [11]: 8.46

CC(C)CN(CC(O)C(Cc1ccccc1)NC(=O)O[C@@H]1C[C@@H]2CCO[C@@H]2C1)S(=O)(=O)c1ccc(N)cc1 (some centres not stated)
pKi [13]: 9.85
pIC50 [8]: 8.10

CC(C)(C)NC(=O)[C@@H]1C[C@@H]2CCCC[C@@H]2CN1C[C@@H](O)[C@H](Cc1ccccc1)NC(=O)[C@H](CC(N)=O)NC(=O)c1ccc2ccccc2n1
pIC50 [1]: < 6.00
pIC50 [2]: 7.77
pIC50 [3]: < 6.00
pIC50 [4]: 7.70
pIC50 [5]: 6.60
pIC50 [7]: 8.72
pIC50 [8]: 7.62
pIC50 [9]: 7.23
pIC50 [10]: 7.74
pIC50 [11]: 7.00
pIC50 [12]: 7.85

CC(C)(C)NC(=O)[C@@H]1CN(Cc2cccnc2)CCN1C[C@@H](O)C[C@@H](Cc1ccccc1)C(=O)N[C@H]1c2ccccc2C[C@H]1O
pIC50 [1]: < 6.00
pIC50 [2]: 7.52
pIC50 [3]: < 6.00
pIC50 [4]: 6.59
pIC50 [5]: < 6.00
pIC50 [6]: < 6.00
pIC50 [7]: 7.89
pIC50 [8]: 7.59
pIC50 [9]: 6.30
pIC50 [10]: 7.62
pIC50 [11]: 6.30
pIC50 [12]: 7.49

CC(C)CN(CC(O)C(Cc1ccccc1)NC(=O)O[C@@H]1C[C@@H]2CCO[C@@H]2C1)S(=O)(=O)c1ccc(CO)cc1 (some centres not stated)
pIC50 [1]: 7.51
pIC50 [2]: 8.52
pIC50 [3]: 7.28
CC50 [14]: > 100000 nM
pIC50 [4]: 8.52
pIC50 [5]: 8.40
pIC50 [6]: 7.82
pIC50 [7]: 7.68
CC50 [15]: > 100000 nM
pIC50 [8]: 8.74
pIC50 [9]: 7.70
pIC50 [10]: 8.70
pIC50 [11]: 8.30
pIC50 [12]: 8.74

CC(C)c1nc(CN(C)C(=O)N[C@H](C(=O)N[C@@H](Cc2ccccc2)C[C@H](O)[C@H](Cc2ccccc2)NC(=O)OCc2cncs2)C(C)C)cs1 [RITONAVIR]
pIC50 [1]: < 6.00
pIC50 [2]: 7.82
pIC50 [3]: < 6.00
pIC50 [4]: 7.24
pIC50 [5]: < 6.00
pIC50 [6]: < 6.00
pIC50 [7]: 6.54
pIC50 [8]: 7.47
pIC50 [9]: < 6.00
pIC50 [10]: 7.44
pIC50 [11]: < 6.00
pIC50 [12]: 7.37

Cc1c(O)cccc1C(=O)N[C@@H](CSc1ccccc1)[C@H](O)CN1C[C@H]2CCCC[C@H]2C[C@H]1C(=O)NC(C)(C)C
pIC50 [1]: < 6.00
pIC50 [2]: 7.49
pIC50 [3]: < 6.00
pIC50 [4]: < 6.00
pIC50 [5]: < 6.00
pIC50 [6]: < 6.00
pIC50 [7]: 7.70
pIC50 [8]: 8.00
pIC50 [9]: 6.77
pIC50 [10]: 8.15
pIC50 [11]: 6.51
pIC50 [12]: 7.85
